Laboratory results as given in ChEMBL document CHEMBL4118251 (J Med Chem, 2018).

Experiments:
[1] = Agonist activity at monkey GIP receptor expressed in HEK293 cells assessed as cAMP accumulation after 30 mins by HTRF assay; format: cell-based, Macaca mulatta; details: Macaca mulatta, HEK293, 0.5 h
Summary of the method: (§1)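 HEK293 lines stably expressing human or monkey receptor were detached with accutase. Cells were resuspended at 400 000 cells/mL in HBSS/20 mM HEPES/0.1% BSA/2 mM IBMX and exposed to peptide for 30 min at room temperature. cAMP was read by HTRF (665/620 nm) after 1 h lysis.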

Homo sapiens = organism: Homo sapiens; test: Selectivity ratio of EC50 for human glucagon receptor expressed in HEK293 cells to EC50 for human GLP1R expressed in HEK293 cells; format: cell-based; summary of the method: as §1
[2] = Solubility in pH 4.5 acetate buffer at 10 mg/ml after 2 hrs in presence of 0.5% phenol by UPLC-UV analysis; format: physicochemical
Summary of the method: (§2)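 Buffers were 100 mM sodium acetate pH 4.5 or 100 mM sodium phosphate pH 7.4, with or without 0.5% phenol. Solid peptide was dispersed at 10 mg/mL, with content corrected by UPLC-MS and ion chromatography, and gently agitated for 2 h. After centrifugation (15 min, 3000 rcf), the supernatant was diluted 1:10 and quantified by UPLC-UV against a DMSO standard curve.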

Cynomolgus monkey [3] = test: Hypoglycemic activity in diet-induced obesity cynomolgus monkey model assessed as plasma HbA1c level at 1.5 ug/kg on day 1 to 3, 3 ug/kg on day 4 to 6, 4.5 ug/kg on day 7 to 9, 6 ug/kg from day 10 to 17 and 8 ug/kg on day 18 to 42 administered sc once daily measured on day 43 post last dose (reference value: 8.7 +/- 0.8%); format: functional, Macaca fascicularis
[4] = biological target: T1, Gastric inhibitory polypeptide receptor (Homo sapiens, UniProt P48546); test: Agonist activity at human GIP receptor expressed in HEK293 cells assessed as cAMP accumulation after 30 mins by HTRF assay; format: functional, cell-based
T1 sequence (P48546 whole entry): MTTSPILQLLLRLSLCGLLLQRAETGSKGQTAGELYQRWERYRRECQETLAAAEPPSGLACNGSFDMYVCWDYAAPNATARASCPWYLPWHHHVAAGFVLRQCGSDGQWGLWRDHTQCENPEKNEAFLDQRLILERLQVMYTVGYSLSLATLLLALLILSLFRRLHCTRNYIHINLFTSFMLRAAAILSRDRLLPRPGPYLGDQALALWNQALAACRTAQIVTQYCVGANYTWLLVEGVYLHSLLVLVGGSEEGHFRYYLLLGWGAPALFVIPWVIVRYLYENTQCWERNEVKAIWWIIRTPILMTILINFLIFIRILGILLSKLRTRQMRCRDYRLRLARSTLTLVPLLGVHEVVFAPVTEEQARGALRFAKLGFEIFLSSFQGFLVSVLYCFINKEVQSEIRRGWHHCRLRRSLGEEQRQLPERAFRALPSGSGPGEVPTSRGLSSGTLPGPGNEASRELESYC

Cynomolgus monkey [5] = test: Potency index, ratio of liraglutide dose to compound dose for antiobesity activity in diet-induced obesity cynomolgus monkey model assessed as reduction in body weight administered sc once daily measured every 3 to 4 days during compound dosing; format: functional, Macaca fascicularis
[6] = AUC (0 to 22 hrs) in diet-induced obesity cynomolgus monkey model at 8 ug/kg, sc for 6 weeks on day 43 by LC-MS analysis; format: ADME, organism-based, Macaca fascicularis; parameters: dose 8 ug/kg, time < 22 hr, route subcutaneous; details: in vivo, 0.008 mg/kg
Summary of the method: (§3)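 Obese diabetic cynomolgus monkeys were dosed once daily sc with PBS-diluted drug for 6 weeks. On day 43, blood was drawn just before dosing and at 1, 2, 4, 8 and 22 h after, into EDTA-2K tubes. Plasma was separated at 2500 × g for 10 min at 4 °C. The dual agonist was measured by LC-MS after protein precipitation; liraglutide was measured by ELISA.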

[7] = Plasma concentration in diet-induced obesity cynomolgus monkey model at 8 ug/kg, sc for 6 weeks measured […] dose on day 43 by LC-MS analysis; format: ADME, organism-based, Macaca fascicularis; details: 0.008 mg/kg; summary of the method: as §3
[8] = biological target: Glucagon-like peptide 1 receptor (Macaca fascicularis, UniProt F8V479); test: Agonist activity at monkey GLP1R expressed in HEK293 cells assessed as cAMP accumulation after 30 mins by HTRF assay; format: cell-based, Macaca mulatta
[9] = biological target: Glucagon-like peptide 1 receptor (Homo sapiens, UniProt P43220); test: Agonist activity at human GLP1R expressed in HEK293 cells assessed as cAMP accumulation after 30 mins by HTRF assay; format: functional, cell-based
[10] = Plasma concentration in diet-induced obesity cynomolgus monkey model at 8 ug/kg, sc for 6 weeks measured 1 hr post dose on day 43 by LC-MS analysis; format: ADME, organism-based, Macaca fascicularis; details: 0.008 mg/kg; summary of the method: as §3
[11] = Plasma concentration in diet-induced obesity cynomolgus monkey model at 8 ug/kg, sc for 6 weeks measured 8 hrs post dose on day 43 by LC-MS analysis; format: ADME, organism-based, Macaca fascicularis; details: 0.008 mg/kg; summary of the method: as §3
[12] = Solubility in pH 4.5 acetate buffer at 10 mg/ml after 2 hrs in presence of 0.5% phenol by UPLC-UV analysis
[13] = Plasma concentration in diet-induced obesity cynomolgus monkey model at 8 ug/kg, sc for 6 weeks measured 4 hrs post dose on day 43 by LC-MS analysis; format: ADME, organism-based, Macaca fascicularis; details: 0.008 mg/kg; summary of the method: as §3
Glucagon receptor = Glucagon receptor (Homo sapiens, UniProt P47871); test: Agonist activity at human glucagon receptor expressed in HEK293 cells assessed as cAMP accumulation after 30 mins by HTRF assay; format: functional, cell-based
[14] = Plasma concentration in diet-induced obesity cynomolgus monkey model at 8 ug/kg, sc for 6 weeks measured 2 hrs post dose on day 43 by LC-MS analysis; format: ADME, organism-based, Macaca fascicularis; details: 0.008 mg/kg; summary of the method: as §3
[15] = Ratio of EC50 for monkey glucagon receptor expressed in HEK293 cells to EC50 for human glucagon receptor expressed in HEK293 cells; format: cell-based; summary of the method: as §1
[16] = Solubility in pH 4.5 acetate buffer at 10 mg/ml after 2 hrs by UPLC-UV analysis; format: physicochemical; summary of the method: as §2
Cynomolgus monkey [17] = test: Antiobesity activity in diet-induced obesity cynomolgus monkey model assessed as reduction in body weight at 1.5 ug/kg on day 1 to 3, 3 ug/kg on day 4 to 6, 4.5 ug/kg on day 7 to 9, 6 ug/kg from day 10 to 17 and 8 ug/kg on day 18 to 42 administered sc once daily measured every 3 to 4 days during compound dosing relative to control; format: functional, Macaca fascicularis; parameters: scale not given: the % may be the effect or the level left
Summary of the method: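 Obese diabetic cynomolgus monkeys were offered about 680 kcal/day. They were block-randomized into 3 groups by body weight, fasted glucose and %HbA1C. Dosing was once daily sc in PBS vehicle over a 6-week study with ramped doses. Food and water intake were logged daily, and body weight was measured every 3–4 days. Two insulin-requiring vehicle animals were excluded.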

[18] = Plasma concentration in diet-induced obesity cynomolgus monkey model at 8 ug/kg, sc for 6 weeks measured 22 hrs post dose on day 43 by LC-MS analysis; format: ADME, organism-based, Macaca fascicularis; details: 0.008 mg/kg; summary of the method: as §3
[19] = Solubility in pH 4.5 acetate buffer at 10 mg/ml after 2 hrs by UPLC-UV analysis
[20] = Agonist activity at monkey glucagon receptor expressed in HEK293 cells assessed as cAMP accumulation after 30 mins by HTRF assay; format: cell-based, Macaca mulatta; details: Macaca mulatta, HEK293, 0.5 h; summary of the method: as §1

Sequence of Glucagon-like peptide 1 receptor (Homo sapiens, UniProt P43220) (P43220 whole entry): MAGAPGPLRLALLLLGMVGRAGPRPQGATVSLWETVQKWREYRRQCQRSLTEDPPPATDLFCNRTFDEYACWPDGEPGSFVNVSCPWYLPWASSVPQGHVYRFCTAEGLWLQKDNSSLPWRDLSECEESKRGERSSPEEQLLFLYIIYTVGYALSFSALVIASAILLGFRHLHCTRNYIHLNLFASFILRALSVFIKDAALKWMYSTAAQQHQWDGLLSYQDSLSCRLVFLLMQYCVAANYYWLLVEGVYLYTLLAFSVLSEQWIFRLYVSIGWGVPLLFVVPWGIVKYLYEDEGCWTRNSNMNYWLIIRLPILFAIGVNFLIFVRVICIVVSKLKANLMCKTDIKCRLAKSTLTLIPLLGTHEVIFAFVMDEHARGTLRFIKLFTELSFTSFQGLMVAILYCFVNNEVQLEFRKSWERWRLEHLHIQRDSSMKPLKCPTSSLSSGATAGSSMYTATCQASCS
Sequence of Glucagon receptor (P47871 whole entry): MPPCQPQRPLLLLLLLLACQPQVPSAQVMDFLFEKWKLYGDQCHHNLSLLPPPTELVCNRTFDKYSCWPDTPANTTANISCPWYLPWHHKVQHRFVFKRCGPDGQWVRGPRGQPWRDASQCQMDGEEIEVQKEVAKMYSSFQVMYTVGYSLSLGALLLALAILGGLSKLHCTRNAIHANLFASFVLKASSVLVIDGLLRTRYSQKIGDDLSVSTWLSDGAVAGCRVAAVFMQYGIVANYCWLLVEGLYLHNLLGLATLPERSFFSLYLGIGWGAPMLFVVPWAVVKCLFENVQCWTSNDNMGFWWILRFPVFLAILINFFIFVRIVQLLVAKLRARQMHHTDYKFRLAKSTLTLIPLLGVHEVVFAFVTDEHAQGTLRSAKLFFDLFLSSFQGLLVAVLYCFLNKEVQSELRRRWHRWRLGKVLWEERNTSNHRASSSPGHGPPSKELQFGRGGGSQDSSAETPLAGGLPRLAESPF
Sequence of Glucagon-like peptide 1 receptor (Macaca fascicularis, UniProt F8V479) (F8V479 whole entry): as the sequence (P43220 whole entry) above, with A4T, M17V, S135N, F143S, S225G, L228V, L260F, W264R, I272V counted along it

EC50 [1]: 2.05 nM
solubility at 2 h [2]: ≥ 10000 µg/mL
EC50 [4]: 2.03 nM
AUC at 22 h [6]: 254 ng·h/mL
concentration at 1008 h [7]: 0.66 ng/mL
EC50 [8]: 0.002 nM
EC50 [9]: 0.0018 nM
concentration at 1 h [10]: 21.6 ng/mL
concentration at 8 h [11]: 12.4 ng/mL
solubility at 2 h [12]: ≥ 10000 µg/mL
concentration at 4 h [13]: 24.3 ng/mL
EC50 (Glucagon receptor): 0.029 nM
concentration at 2 h [14]: 28 ng/mL
solubility at 2 h [16]: ≥ 10000 µg/mL
concentration at 22 h [18]: 0.69 ng/mL
solubility at 2 h [19]: ≥ 10000 µg/mL
EC50 [20]: 0.129 nM
Structure (SMILES): CCCCCCCCCCCCCCCCC(=O)[C@H](CCN[C@@H](CCC(=O)NCCCC[C@H](NC(=O)[C@H](CCC(N)=O)NC(=O)[C@H](CCCCN)NC(=O)[C@H](CO)NC(=O)[C@H](CC(C)C)NC(=O)[C@H](CC(=O)O)NC(=O)[C@H](CO)NC(=O)[C@@H](NC(=O)[C@H](Cc1ccccc1)NC(=O)[C@@H](NC(=O)CNC(=O)[C@H](CCC(N)=O)NC(=O)C(C)(C)NC(=O)[C@@H](N)Cc1cnc[nH]1)[C@@H](C)O)[C@@H](C)O)C(=O)N[C@@H](CC(=O)O)C(=O)N[C@@H](CCC(=O)O)C(=O)N[C@@H](CCC(N)=O)C(=O)N[C@@H](CCCNC(=N)N)C(=O)N[C@@H](C)C(=O)N[C@@H](CCCCN)C(=O)N[C@@H](CC(C)C)C(=O)N[C@@H](Cc1ccccc1)C(=O)N[C@H](C(=O)N[C@@H](CCC(=O)O)C(=O)N[C@@H](Cc1c[nH]c2ccccc12)C(=O)N[C@@H](CC(C)C)C(=O)NC(C)(C)C(=O)N[C@@H](C)C(=O)NCC(=O)NCC(=O)N1CCC[C@H]1C(=O)N1CCC[C@H]1C(=O)N[C@@H](CO)C(=O)N[C@@H](C)C(=O)N[C@@H](CCCCN)C(=O)N1CCC[C@H]1C(=O)N1CCC[C@H]1C(=O)N1CCC[C@H]1C(=O)N[C@@H](CCCCN)C(N)=O)[C@@H](C)CC)C(=O)O)C(=O)O
Ratio EC50 (Homo sapiens): 10 to 15
Activity (Cynomolgus monkey [3]): 7.1%
Ratio (Cynomolgus monkey [5]): 5
Ratio EC50 [15]: 4
Activity (Cynomolgus monkey [17]): 6.9%
